Assay results of several laboratories.
Compare with care: the assays were run in different laboratories.
Target: Serine/threonine-protein kinase PLK3 (PLK3, Homo sapiens, UniProt Q9H4B4)

Structure (SMILES)	observed	method	tested at	remaining binding
CC(C)(C)c1ccc(-c2nc(CBr)nn2-c2cccc(O)c2)cc1	cell-free assay	competition with immobilised ligand	10 µM	98%
Cc1cnc(Nc2ccc(C(=O)N3CCC(N4CCCC4)CC3)cc2)nc1-c1cc2ccccc2s1	binding	competition with immobilised ligand	1 µM	42%
F[C@@H]1CCN(c2nccc(-c3cnn4ncccc34)n2)C1	binding		1 µM	87%
COCCOc1nc(-c2ccc(Cl)nc2)nc2c1CN(C(=O)c1ncn3ccccc13)CC2	cell-free assay	competition with immobilised ligand	0.1 µM	100%
O=C(NCCCN1CCOCC1)c1ccc(Nc2ncc(Cl)c(-c3ccc(Cl)s3)n2)cc1	binding	competition with immobilised ligand	1 µM	7.8%
CN(c1nccc(-c2cnn3ncccc23)n1)C1CC1	binding		1 µM	86%
N#Cc1ccccc1CSc1nnc2c(n1)[nH]c1ccccc12	binding	competition with immobilised ligand	10 µM	100%
CCOCCn1cc(C(=O)Nc2ccc(-n3nc(-c4cccnc4)cc3C(F)(F)F)cn2)ccc1=O	cell-free assay	competition with immobilised ligand	1 µM	84%
CCN1CCN(Cc2ccc(C(=O)Nc3ccc(C)c(Oc4ccc5c(c4)CC(=O)N5)c3)cc2C(F)(F)F)CC1	binding	competition with immobilised ligand	1 µM	100%
CN(CCCC(F)(F)F)c1nccc(-c2cnn3ncccc23)n1	binding		1 µM	100%
CS(=O)(=O)c1cc(C2(NC(=O)c3cncc4c3cnn4-c3ccc(F)cc3)CC2)ccn1	cell-free assay	competition with immobilised ligand	1 µM	68%
O=C(Nc1c[nH]nc1C(=O)NC1CCNCC1)c1cc(F)cc(F)c1	binding	competition with immobilised ligand	1 µM	86%
O=C(c1ccc(Nc2ncc(Cl)c(-c3ccc(Cl)s3)n2)cc1)N1CCC(N2CCCC2)CC1	binding	competition with immobilised ligand	1 µM	31%
CNC(=O)[C@@H]1CC[C@@H](n2c(-c3ccc4cnccc4c3)nc3ccc(C(=O)NCc4cccc(C(N)=O)c4)cc32)C1	binding	competition with immobilised ligand	1 µM	100%
C[C@H](NC(=O)c1cnc2n1[C@](C)(Cc1ccc(C#N)cc1)C(=O)N2c1cc(Cl)c(F)c(Cl)c1)C(=O)NC1(c2ccccn2)CC1	cell-free assay	competition with immobilised ligand	1 µM	81%
c1cnn2ncc(-c3ccnc(N4CCC45COC5)n3)c2c1	binding		1 µM	79%
NS(=O)(=O)c1cc(NC(=O)Cc2ccccc2)ccc1Oc1cccc(Cl)c1	cell-free assay	competition with immobilised ligand	1 µM	87%
C[C@@H]1CN(c2ccc3ncc(-c4ccc5[nH]nc(C6CC6)c5c4)n3n2)C[C@H](C)O1	binding	competition with immobilised ligand	50 nM	78%
CN([C@@H]1CCc2c(CC(=O)O)c3ccccc3n2C1)S(=O)(=O)c1ccc(F)cc1	cell-free assay	competition with immobilised ligand	1 µM	85%
Nc1ncc2c(n1)-c1c([nH]c3ccc(C#CC4CC4)cc13)CCCC2	binding	competition with immobilised ligand	1 µM	99%
C[C@@H]1CCN(c2nccc(-c3cnn4ncccc34)n2)C1	binding		1 µM	88%
COc1ccc2cc(OCC3(C(=O)O)CN(C(=O)c4ccc(F)cc4)C3)ccc2c1	cell-free assay	competition with immobilised ligand	1 µM	95%
N[C@H]1CCN(c2nccc(-c3cnn4ncccc34)n2)C1	binding		1 µM	83%
c1cncc(-c2cccc(Nc3nccc(NC4CCCCC4)n3)c2)c1	binding	competition with immobilised ligand	10 µM	78%
